Calls of active or inactive are those of the source. The calls are words filed in the database; no cut-off is given here.
Key:
[1] = Inhibition of full length recombinant His6-tagged PI4K3beta (unknown origin) expressed in Sf9 insect cells using PI : PS as substrate in presence of [gamma-33P]-ATP by scintillation counting method; set-up: species or system Homo sapiens
Enterovirus A71 [2] = assay: Antiviral activity against Enterovirus 71 infected in RD cells assessed as reduction in virus-induced cytopathic effect incubated for 2 to 3 days; type: functional, cell-based
Outline: (§1)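 RD cells seeded at 20 000/well in MEM with 2% FCS and infected with EV71. Three 8-step 1:5 dilution series from 100 μM. Incubated 2-3 days until maximal CPE, then scored for CPE reduction. EC50 is the median of three dose-response curves.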

[3] = Cytotoxicity against human RD cells after 2 to 3 days by MTS method; type: cell-based
Outline: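 Uninfected RD cells, 20 000/well in 2% FCS medium, run in parallel with the antiviral assay. Three 8-step 1:5 dilution series from 100 μM, 2-3 days. Read-out by 5% MTS, 1.5 h at 37 °C, absorbance 498 nm, as % of untreated controls. CC50 is the 50% metabolic activity point, median of 3 curves.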

[4] = Cytotoxicity against human RD cells assessed as change in cell morphology by microscopic method; type: cell-based
Outline: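 Uninfected, compound-treated RD cells were inspected by microscope. CC50 was taken from microscopically detectable alteration of cell morphology.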

Poliovirus 1 = assay: Antiviral activity against Poliovirus 1 after 2 to 3 days by cell based MTS assay; type: functional; conditions: Enterovirus C
Outline: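 Vero cells seeded at 20 000/well in MEM with 2% FCS. Three 8-step 1:5 dilution series from 100 μM, then virus, then cells; 2–3 days until maximal CPE. Read-out: 5% MTS for 1.5 h at 37°C, absorbance at 498 nm, expressed as % of untreated controls. EC50 taken as the median of 3 dose-response curves.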

[5] = (§2) Inhibition of full length recombinant His6-tagged PI4K3alpha (unknown origin) expressed in Sf9 insect cells assessed as residual activity at 100 uM using PI : PS as substrate in presence of [gamma-33P]-ATP by scintillation counting method relative to control; conditions: Homo sapiens
rhinovirus A2 = assay: Antiviral activity against Rhinovirus 2 after 2 to 3 days by cell based MTS assay; type: functional
[6] = Selectivity index, ratio of CC50 for human RD cells to EC50 for Enterovirus 71; type: toxicity; conditions: read-out: Ratio CC50/EC50
Outline: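 SI is CC50/EC50. CC50 is from the MTS assay on uninfected RD cells and EC50 from the EV71 CPE-reduction assay, both medians of three dose-response curves run in parallel.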

[7] = Selectivity index, ratio of CC50 for human RD cells assessed as change in cell morphology to EC50 for Enterovirus 71; type: toxicity; conditions: read-out: Ratio CC50/EC50
Outline: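 SI is CC50/EC50. CC50 is from microscopically detected morphology change in uninfected RD cells and EC50 from the EV71 CPE-reduction assay in RD cells.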

Coxsackievirus B3 = assay: Antiviral activity against Coxsackievirus B3 after 2 to 3 days by cell based MTS assay; type: functional; conditions: Enterovirus B
Echovirus E11 = assay: Antiviral activity against Echovirus 11 after 2 to 3 days; type: functional; conditions: Enterovirus B
enterovirus D68 = assay: Antiviral activity against Enterovirus 68 after 2 to 3 days; type: functional
rhinovirus B14 = assay: Antiviral activity against Rhinovirus 14 after 2 to 3 days by cell based MTS assay; type: functional
[8] = target: PI3-kinase p110-alpha/p85-alpha (Homo sapiens) (UniProt P27986+P42336); assay: as §2, with “recombinant human N-terminal” for “recombinant”, “PI3Kalpha (1 to 1068 residues)/full length human N-terminal myc-tagged P85alpha (1 to 724 residues)” for “PI4K3alpha (unknown origin)”
[9] = tested on: Cystic fibrosis transmembrane conductance regulator (Homo sapiens), P13569 [F508del]; assay: Corrector activity at CFTR F508 deletion mutant (unknown origin) expressed in HEK293 cells assessed as increase in steady-state level of F508 deletion mutant at plasma membrane at 10 uM preincubated for 24 hrs followed by compound washout by pHTomato dye based fluorescence imaging method; type: cell-based
Sequence of Cystic fibrosis transmembrane conductance regulator (Homo sapiens), P13569 [F508del] (P13569 as listed by the source): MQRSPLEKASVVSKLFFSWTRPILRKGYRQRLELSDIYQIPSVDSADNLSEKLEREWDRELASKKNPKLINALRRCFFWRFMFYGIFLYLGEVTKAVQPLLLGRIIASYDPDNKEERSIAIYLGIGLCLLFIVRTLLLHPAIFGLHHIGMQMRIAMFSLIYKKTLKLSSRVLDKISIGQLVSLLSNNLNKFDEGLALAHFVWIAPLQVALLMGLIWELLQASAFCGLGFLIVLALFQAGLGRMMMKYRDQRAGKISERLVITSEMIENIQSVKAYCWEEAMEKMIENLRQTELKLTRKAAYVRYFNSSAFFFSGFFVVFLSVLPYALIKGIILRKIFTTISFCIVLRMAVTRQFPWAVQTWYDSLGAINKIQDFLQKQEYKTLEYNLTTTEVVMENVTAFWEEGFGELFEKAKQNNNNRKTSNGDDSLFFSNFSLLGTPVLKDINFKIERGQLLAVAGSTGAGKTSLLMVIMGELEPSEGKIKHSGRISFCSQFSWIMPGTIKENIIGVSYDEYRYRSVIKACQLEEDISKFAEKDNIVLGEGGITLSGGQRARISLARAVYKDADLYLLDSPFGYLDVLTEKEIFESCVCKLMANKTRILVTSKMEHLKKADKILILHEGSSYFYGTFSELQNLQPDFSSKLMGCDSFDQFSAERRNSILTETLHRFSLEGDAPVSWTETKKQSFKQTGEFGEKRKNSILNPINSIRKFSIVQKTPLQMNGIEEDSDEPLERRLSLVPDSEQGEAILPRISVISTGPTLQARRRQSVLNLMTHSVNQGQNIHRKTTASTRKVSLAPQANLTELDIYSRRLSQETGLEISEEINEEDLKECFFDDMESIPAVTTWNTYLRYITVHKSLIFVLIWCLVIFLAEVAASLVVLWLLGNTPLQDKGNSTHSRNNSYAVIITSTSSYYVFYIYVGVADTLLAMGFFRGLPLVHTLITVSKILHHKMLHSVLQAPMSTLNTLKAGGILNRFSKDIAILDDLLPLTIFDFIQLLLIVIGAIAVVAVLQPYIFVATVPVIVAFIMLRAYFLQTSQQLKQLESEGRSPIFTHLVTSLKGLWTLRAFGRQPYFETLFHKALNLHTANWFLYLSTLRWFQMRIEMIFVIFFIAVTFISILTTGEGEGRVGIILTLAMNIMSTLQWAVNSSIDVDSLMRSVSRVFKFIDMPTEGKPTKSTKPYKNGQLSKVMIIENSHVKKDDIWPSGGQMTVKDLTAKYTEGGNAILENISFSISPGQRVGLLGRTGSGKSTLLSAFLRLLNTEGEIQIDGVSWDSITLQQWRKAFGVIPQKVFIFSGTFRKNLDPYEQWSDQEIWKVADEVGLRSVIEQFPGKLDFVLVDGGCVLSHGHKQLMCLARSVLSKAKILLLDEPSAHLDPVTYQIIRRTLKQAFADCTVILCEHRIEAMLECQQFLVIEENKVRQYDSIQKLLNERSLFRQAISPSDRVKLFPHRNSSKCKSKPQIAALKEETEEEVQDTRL
Outline: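 HEK293 cells were transiently transfected (Lipofectamine 2000) with F508del-CFTR-pHTomato plus co-expressed soluble eGFP, then kept 24 h at 37 °C. Next, 24 h at 30 °C with 10 μM drug. Imaging in pH 7.4 HEPES buffer, then extracellular pH shifted to ~6.5 (MES) and ~8.8 (Tris). The eGFP-normalized fluorescence rise (ΔF) estimates membrane CFTR.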

[10] = tested on: Cystic fibrosis transmembrane conductance regulator (Homo sapiens), P13569 [F508del]; assay: Potentiator activity at CFTR F508 deletion mutant (unknown origin) expressed in HEK293 cells assessed as increase in aninon permeability at 10 uM […] by YFP probe based imaging method; type: cell-based
Enterovirus A71 [11] = assay: Antiviral activity against Enterovirus 71 infected in RD cells assessed as reduction in virus-induced cytopathic effect; type: functional, cell-based; conditions: Enterovirus A; outline: as §1
[12] = Enterovirus A, RD, read-out: EC50

Structure (SMILES)	IC50 ([1]; read-out: IC50) [µM]	EC50 (Enterovirus A71 [2]; [12]) [µM]	CC50 [3] [µM]	Activity [5] [%]	selectivity ratio [6]	Activity [8] [%]	Activity [10]	EC50 (Enterovirus A71 [2])	other results
CC(=O)Nc1nc(C)c(-c2c[nH]c(Nc3cccc(C(C)=O)c3)n2)s1	> 50	> 90.2	85.7						CC50 [4]: 64.2 µM
CC(=O)c1cccc(Nc2nc(-c3sc(NC(=O)c4ccccc4)nc3C)cs2)c1	18.9	0.51	5.75	81	11.3	54	inactive		EC50 (Poliovirus 1): 2.23 µM; EC50 (rhinovirus A2; Rhinovirus A, read-out: EC50): 2.05 µM; CC50 [4]: 11.8 µM; selectivity ratio [7]: 23.1; EC50 (Coxsackievirus B3): 2.19 µM; EC50 (Echovirus E11): 1.77 µM; EC50 (enterovirus D68): Not Active; EC50 (rhinovirus B14; Rhinovirus B, read-out: EC50): > 230 µM; Activity [9]: Active
CC(=O)c1cccc(Nc2nc(-c3sc(NC(=O)NCc4ccc(Cl)cc4)nc3C)cs2)c1	3.95	4.77	20.9		4.4				
CCC(=O)Nc1nc(C)c(-c2csc(Nc3cccc(C(C)=O)c3)n2)s1	0.27	0.38	10.1	72	26.6	40	inactive		EC50 (Poliovirus 1): < 1.52 µM; EC50 (rhinovirus A2; Rhinovirus A, read-out: EC50): > 259 µM; CC50 [4]: 6.37 µM; selectivity ratio [7]: 23.6; EC50 (Coxsackievirus B3): 2.16 µM; EC50 (Echovirus E11): 0.97 µM; EC50 (enterovirus D68): Not Active; EC50 (rhinovirus B14): Not Active; Activity [9]: Active
CC(=O)c1cccc(Nc2nc(-c3sc(NC(=O)c4ccc(I)cc4)nc3C)cs2)c1	> 50	> 44.6							
CC(=O)c1cccc(Nc2nc(-c3sc(NC(=O)C(C)(C)C)nc3C)cs2)c1	0.32	0.27	7.94	71	29.4	93	inactive		EC50 (Poliovirus 1): < 1.41 µM; EC50 (rhinovirus A2; Rhinovirus A, read-out: EC50): 2.01 µM; CC50 [4]: 8.83 µM; selectivity ratio [7]: 32.7; EC50 (Echovirus E11): 0.72 µM; EC50 (enterovirus D68; Enterovirus D, read-out: EC50): 1.38 µM; EC50 (rhinovirus B14; Rhinovirus B, read-out: EC50): 4.85 µM
CC(=O)c1cccc(Nc2nc(-c3sc(NC(=O)NC4CCCCC4)nc3C)cs2)c1	1.82	2	8.87		4.4				
CC(=O)c1cccc(Nc2nc(-c3sc(NC(=S)Nc4ccccc4)nc3C)cs2)c1	> 50							Not Active	
CC(=O)Nc1nc(C)c(-c2csc(Nc3cccc(C(C)=O)c3)n2)s1	0.48	0.92	16.5	52	17.9	37	inactive		EC50 (Poliovirus 1): 3.09 µM; EC50 (rhinovirus A2): Not Active; CC50 [4]: 9.73 µM; selectivity ratio [7]: 10.6; EC50 (Coxsackievirus B3): 2.17 µM; EC50 (Echovirus E11): 1.57 µM; EC50 (enterovirus D68): Not Active; EC50 (rhinovirus B14; Rhinovirus B, read-out: EC50): > 268 µM
CC(=O)c1cccc(Nc2nc(-c3sc(NC(=O)C(F)(F)F)nc3C)cs2)c1	21.9	2	25.8	73	12.9	85	inactive		EC50 (Poliovirus 1): 2.86 µM; EC50 (rhinovirus A2; Rhinovirus A, read-out: EC50): 10.6 µM; CC50 [4]: 30.1 µM; selectivity ratio [7]: 15; EC50 (Coxsackievirus B3): 3.87 µM; EC50 (Echovirus E11): 3.51 µM; EC50 (rhinovirus B14; Rhinovirus B, read-out: EC50): 10.6 µM
CC(=O)c1cccc(Nc2nc(-c3sc(NC(=O)c4ccc(C)cc4)nc3C)cs2)c1	> 50	> 55.7							
CC(=O)Nc1nc(C)c(-c2csc(Nc3ccccc3)n2)s1	2.48	1.93	18.6	58	9.64	81	inactive		
CC(=O)c1cccc(Nc2nc(-c3sc(NC(=O)NC45CC6CC(CC(C6)C4)C5)nc3C)cs2)c1	12.4							Not Active	
CC(=O)Nc1nc(C)c(-c2csc(Nc3cccc(O)c3)n2)s1	2.63							Not Active	
CC(=O)c1cccc(Nc2nc(-c3sc(NC(=O)Nc4ccccc4)nc3C)cs2)c1	7.69							Not Active	
COc1ccc(Cl)cc1Nc1nnc(-c2csc(NC(=O)C(C)(C)C)n2)s1								Not Active	IC50 [1]: Not Active
COc1cccc(Nc2nc(-c3sc(NC(C)=O)nc3C)cs2)c1	1.55	1.2	9.17	71	5.9	51	inactive		
CC(=O)c1cccc(NC(=S)Nc2cccc(NC(=O)C(C)(C)C)c2)c1								Not Active	IC50 [1]: Not Active
CC(=O)Nc1cccc(NC(=S)Nc2cccc(C(C)=O)c2)c1								Not Active	IC50 [1]: Not Active
COc1ccc(Cl)cc1Nc1nnc(-c2csc(NC(=O)C(C)(C)C)n2)o1								Not Active	IC50 [1]: Not Active
COc1ccc(-c2c(C)nn3c(NCCN4CCOCC4)cc(C)nc23)cc1OC									EC50 (Enterovirus A71 [11]): 0.73 µM
CC(=O)c1cccc(Nc2nc(-c3sc(NC(=S)NC4CCCCC4)nc3C)cs2)c1	> 50							Not Active	
CCC(=O)Nc1nc(C)c(-c2csc(Nc3ccc(N(C)C)cc3)n2)s1	50	8.58	51.6		6				CC50 [4]: 142 µM
CC(=O)Nc1nc(C)c(-c2csc(Nc3ccc(C(C)=O)cc3)n2)s1	3.71	0.68	5.59	73	8.2	100	inactive		

From ChEMBL document CHEMBL3997800, “Discovery of Multitarget Agents Active as Broad-Spectrum Antivirals and Correctors of Cystic Fibrosis Transmembrane Conductance Regulator for Associated Pulmonary Diseases” (J Med Chem, 2017)
